# Assay outcomes as filed in PubChem.
# OXTR agonist: human OXTR agonism | CHO-OTR cells, Fluo-8 calcium fluorescence; normalized: DMSO 0%, oxytocin 100% | actives 0.32% (n = 320,000) | activation, % at 3 µM;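 active = activation above the mean of all tested compounds plus 3 SD, cutoff set per screening run, cut at about 20% in these data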;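 note: peak over basal fluorescence ratio from a 100 s FLIPR kinetic read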
# Target sequence (P30559 whole entry, looked up): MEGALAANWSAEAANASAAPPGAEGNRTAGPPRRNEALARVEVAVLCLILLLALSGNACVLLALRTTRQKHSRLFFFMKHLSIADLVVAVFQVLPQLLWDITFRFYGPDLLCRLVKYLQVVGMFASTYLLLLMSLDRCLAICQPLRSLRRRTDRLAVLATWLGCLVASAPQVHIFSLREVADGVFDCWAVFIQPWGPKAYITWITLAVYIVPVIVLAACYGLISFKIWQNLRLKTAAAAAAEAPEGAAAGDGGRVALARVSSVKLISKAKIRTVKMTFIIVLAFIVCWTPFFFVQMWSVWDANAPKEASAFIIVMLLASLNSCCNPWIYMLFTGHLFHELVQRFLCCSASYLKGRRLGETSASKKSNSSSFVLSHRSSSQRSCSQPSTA
# TAAR1 antagonist: antagonists of human TAAR1 | Q96RJ0 | CHO RD-HGA16 TAAR1, Fluo-8 calcium fluorescence, antagonist | inhibition, % at 3 µM | actives 1.5% (n = 360,000);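 active = inhibition above a per-plate cutoff, the mean inhibition of test compounds on that plate plus 3 SD, cut at about 49% in these data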;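 note: 0% = DMSO plus EC80 beta-PEA response and 100% = DMSO alone without agonist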
#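 Test system: CHO RD-HGA16 cells bearing hTAAR1 | Reagent: β-PEA, EC80 | Compound dosing: 3 µM, single point | Schedule: Dye loading 75 min at 37 °C, then 30 min room temperature | Signal: Calcium fluorescence with Fluo-8 | Evaluation: Percent inhibition of PEA-evoked calcium signal, max/basal emission ratio | Control set: DMSO-only wells and EC80 β-PEA-stimulated wells | Repeats: Singlicate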
# V1aR counter: V1a receptor agonism, counter-screen for OXTR agonists; actives 0.25% (n = 320,000); AID 2797; activation, % at 3 µM; CHO-V1R cells, Fluo-8 calcium fluorescence, agonist mode; 0% DMSO, 100% 3 nM vasopressin; P37288;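 active = activation above the mean activation of all tested compounds plus 3 SD, per screening run, cut at about 20% in these data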;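 note: signal is peak over basal fluorescence ratio across a 100 second FLIPR read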
# TAAR1 agonist: agonists of human TAAR1; CHO RD-HGA16 TAAR1, Fluo-8 calcium fluorescence; vehicle wells 0%, saturating PEA agonist 100%; Q96RJ0; activation, % at 3 µM; AID 624467; actives 0.99% (n = 360,000);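 active = activation above the mean activation of all test compounds in the run plus 3 SD, cut at about 38% in these data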
#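 test system = CHO RD-HGA16 cells carrying human TAAR1 plus Gα16 | schedule = 17-24 h seeding, 75 min 37 °C dye, 30 min RT | compound dosing = 3 µM single concentration | control set = DMSO and PEA EC100 | replicates = n 1 | signal = Fluo-8 fluorescence, 5 s baseline then 140 s kinetic read | measure = percent activation vs PEA EC100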
# OXTR potentiate: potentiators of human oxytocin receptor; CHO-OTR cells, Fluo-8 calcium fluorescence, potentiator mode; 0% = oxytocin EC15, 100% = EC100; P30559; actives 0.061% (n = 320,000); activation, % at 3 µM;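 active = activation above that plate's cutoff, the mean activation of tested compounds plus 3 SD, cut at about 6.6% in these data, passing the limit was not always enough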;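 note: 100% uses oxytocin at 75 nM as the full agonist control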
#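 System: human OTR in CHO cells / Also added: sub-maximal oxytocin, roughly EC15 / Control set: EC15 oxytocin low, 75 nM oxytocin high / Schedule: 6 min compound pre-incubation at room temperature, 100 s kinetic read / Compound: single-point 3.0 µM / Replication: singlicate / Technique: Fluo-8 calcium dye fluorescence / Read-out basis: % activation of max/min ratio relative to oxytocin controls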
# * marks the source's active call; other numbers are inactive results; . = not tested or not shown. Compounds with a hit are over-represented: about 2.3% of the library has one in this group of screens.
SMILES,OXTR agonist,TAAR1 antagonist,V1aR counter,TAAR1 agonist,OXTR potentiate
O=C(Nc1nc(-c2cc3ccccc3o2)cs1)c1ccc(S(=O)(=O)N2CCCC2)cc1,8,24,6,5,-15
Cc1ccc(C)c(N2CCN(C(=O)CCc3nc(-c4cccc(F)c4)no3)CC2)c1,.,11,.,-2,.
O=C(NCCc1ccccc1)C1CCCN(S(=O)(=O)c2cccnc2)C1 (centres undefined),0,-2,-1,40*,-5
COc1ccccc1NNC(=O)c1cc(C(C)(C)C)nn1Cc1ccccc1,-1,49*,-1,3,-13
C=CC[C@@H](CC(=O)N[C@@H](CO)Cc1ccccc1)C(=O)NC[C@@H](OC(=O)[C@@H](CC=C)Cc1ccc(F)cc1)c1ccccc1,1,6,13,11,-6
CCCCCCCCCCOC(=O)Cn1c(COc2ccccc2)[n+](C)c2ccccc21,27*,35,53*,31,-14
O=C(Nc1ccccc1N1CCN(C(=O)c2ccc(Cl)cc2)CC1)c1ccc(Br)cc1,1,18,0,6,-3
COc1ccc2cc(C(=O)N3CCN(c4ccccc4OC)CC3)[nH]c2c1,1,-12,5,8,-9
Cc1c(O)cc2c(c1O)C(=O)CC(c1ccccc1)O2 (centres undefined),59*,8,48*,0,-10
CN(C)S(=O)(=O)N1CCC(Oc2ccc(C(=O)NC3Cc4ccccc4C3)cc2)CC1,10,58*,9,15,-23
CCOC(CNC(=O)c1nnc(Cc2cc(OC)c(OC)c(OC)c2)o1)OCC,1,-12,0,0,-1
CC(C)=CCN1CCN(Cc2cc(C(C)C)n[nH]2)CC1CCO (centres undefined),0,-41,1,1,-1
COC(=O)C1=C(C)N(C)C(=O)NC1c1cccc2ccccc12 (centres undefined),0,-21,1,7,-4
COc1cc(/C=N/NC(=O)c2cccc(NC(=O)c3ccccc3Cl)c2)ccc1O,1,53*,0,15,-18
O=C1NC(=S)S/C1=C\c1cc(Cl)cc(Cl)c1O,.,65*,.,40*,.
CC1(C(=O)NS(=O)(=O)c2cccc(C#N)c2)CCN1C(=O)CCc1ccccc1 (centres undefined),.,-3,.,1,.
CCN1C(=O)C(CC(=O)Nc2ccc(F)cc2)N(CCCN2CCN(c3ccc(F)cc3)CC2)C1=S (centres undefined),5,53*,6,30,-14
CCN(CC(=O)Nc1c(F)cccc1F)C(=O)Cc1ccc2c(c1)CCC2,-2,-25,0,1,4
CCCC1NC(=O)c2cc3ccccc3cc2-n2c1nc1cc(Cl)ccc1c2=O (centres undefined),.,26,.,-1,.
CC(C)(C)C1CCC(CN2C(Nc3ccccc3)=NC[C@@H]2Cc2ccccc2)CC1 (some centres undefined),18,36,14,74*,-1
CCCCC1(C)OC(=O)C(=Cc2ccc(N(CC)CC)cc2)C(=O)O1 (centres undefined),0,19,0,46*,-14
COC(=O)C1=C(C)N(Cc2ccccc2C(F)(F)F)C(=NCC2CC2)NC1c1ccc(C(F)(F)F)cc1 (centres undefined),.,18,.,12,.
COc1ccc(N2CCN(C(=O)Cn3cncn3)CC2)cc1,0,-22,0,1,-11
COc1ccc(OC2C(=O)N(Cc3ccc4c(c3)OCO4)C2c2sccc2C)cc1 (centres undefined),1,50*,1,3,-10
COc1ccccc1-c1ccc(/C=C2\C=CC(=O)O2)o1,50*,3,44*,28,-20
SMILES,OXTR agonist,TAAR1 antagonist,V1aR counter,TAAR1 agonist,OXTR potentiate
CCCOc1ccc(Br)cc1CSC(=N)N,16,50*,13,80*,-18
N#Cc1ccc(NC(=S)NCCN2CCOCC2)cc1,0,-19,1,3,-10
Cc1ccc(C(=O)Nc2ccc(Cc3ccncc3)cc2)cc1[N+](=O)[O-],9,60*,11,15,-16
Cc1ccccc1-c1cc(C(=O)Nc2sc(C)c(C)c2C(N)=O)c2ccccc2n1,0,50*,-1,18,-11
COC(=O)c1cccc(-n2c(C)cc(O)cc2=O)c1,.,-3,.,1,.
COc1cccc(-c2ncc3ccccc3c2COC(=O)N2CCOCC2)c1,-1,56*,1,23,-1
CCCc1c(-c2ccccc2OC)ncn1CCc1ccccc1OC,.,21,.,32,.
CC(=O)c1c(C)[nH]c(C(=O)OCC(=O)Nc2ccc(C)cc2[N+](=O)[O-])c1C,12,24,11,12,-9
O=c1[nH][nH]c2c1C(c1cccc(C(F)(F)F)c1)OC(CCc1ccccc1)C2 (centres undefined),.,-11,.,2,.
